From ChEMBL document CHEMBL3808334, “Synthesis and in vitro evaluation of novel triazine analogues as anticancer agents and their interaction studies with bovine serum albumin” (Eur J Med Chem, 2016)

Assays:
Type in all cases: functional
[1] = Growth inhibition of human SKOV3 cells assessed as cell growth at 10^-7 M incubated for 48 hrs by sulforhodamine B assay; details: SK-OV-3, 48 h, read-out: Activity
[2] = Growth inhibition of human BT549 cells incubated for 48 hrs by sulforhodamine B assay; details: BT-549, 48 h
Outline: (§1)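 Five-dose assay: five concentrations from 10-fold or ½-log serial dilutions. Cells are plated at 5,000–40,000 per well according to doubling time, grown 24 h, then exposed 48 h at 37 °C, 5% CO₂. Fixed with cold 50% TCA (final addition) for 60 min at 4 °C and stained with 0.4% SRB in 1% acetic acid. Bound dye is solubilized in 10 mM Tris base and read at 515 nm. GI₅₀ is where [(Ti−Tz)/(C−Tz)]×100 = 50, with a time-zero plate as Tz.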

HT-29 = assay: Growth inhibition of human HT-29 cells assessed as cell growth at 10^-7 M incubated for 48 hrs by sulforhodamine B assay; details: HT-29, 48 h, read-out: Activity
T47D = assay: Growth inhibition of human T47D cells assessed as cell growth at 10^-5 M incubated for 48 hrs by sulforhodamine B assay; details: read-out: Activity
NCI-H460 = assay: Growth inhibition of human NCI-H460 cells assessed as cell growth at 10^-6 M incubated for 48 hrs by sulforhodamine B assay; details: NCI-H460, 48 h, read-out: Activity
Malme-3M = assay: Growth inhibition of human MALME-3M cells assessed as cell growth at 10^-5 M incubated for 48 hrs by sulforhodamine B assay; details: read-out: Activity
MDA-MB-231 = assay: Growth inhibition of human MDA-MB-231 cells assessed as cell growth at 10^-7 M incubated for 48 hrs by sulforhodamine B assay; details: MDA-MB-231, 48 h, read-out: Activity
NCI-H322M [3] = assay: Growth inhibition of human NCI-H322M cells assessed as cell growth at 10^-4 M incubated for 48 hrs by sulforhodamine B assay; details: read-out: Activity
[4] = Growth inhibition of human SW620 cells assessed as cell growth at 10^-4 M incubated for 48 hrs by sulforhodamine B assay; details: SW-620, 48 h, read-out: Activity
[5] = Growth inhibition of human SNB19 cells assessed as cell growth at 10^-7 M incubated for 48 hrs by sulforhodamine B assay; details: SNB-19, 48 h, read-out: Activity
NCI-H522 = assay: Growth inhibition of human NCI-H522 cells assessed as cell growth at 10^-6 M incubated for 48 hrs by sulforhodamine B assay; details: NCI-H522, 48 h, read-out: Activity
[6] = Growth inhibition of human COLO205 cells assessed as cell growth at 10^-8 M incubated for 48 hrs by sulforhodamine B assay; details: COLO 205, 48 h, read-out: Activity
Outline: (§2)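 Cells seeded at 5,000–40,000/well according to doubling time and preincubated 24 h at 37 °C, 5% CO2. Time-zero plates were TCA-fixed. DMSO concentrate was diluted in medium with 50 µg/ml gentamicin to give five concentrations (10-fold or ½ log steps), then exposed 48 h. Cells were TCA-fixed, stained with 0.4% SRB and read at 515 nm. Percent growth was taken against time-zero and control; GI50, TGI and LC50 derived.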

NCI-H322M [7] = assay: Growth inhibition of human NCI-H322M cells incubated for 48 hrs by sulforhodamine B assay
Outline: (§3)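 Cells were plated at 5,000–40,000 per well according to doubling time and preincubated 24 h at 37 °C in 5% CO2; time-zero plates were then TCA-fixed. Five concentrations (10-fold or ½-log dilutions, DMSO stock) were incubated 48 h. Cells were TCA-fixed, stained with 0.4% SRB and read at 515 nm. GI50 was taken where [(Ti−Tz)/(C−Tz)]×100 = 50.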

SK-MEL-28 = assay: Growth inhibition of human SK-MEL-28 cells assessed as cell growth at 10^-6 M incubated for 48 hrs by sulforhodamine B assay; details: SK-MEL-28, 48 h, read-out: Activity
KM12 = assay: Growth inhibition of human KM12 cells incubated for 48 hrs by sulforhodamine B assay; details: KM12, 48 h; outline: as §3
[8] = Growth inhibition of human leukemia cells incubated for 48 hrs by sulforhodamine B assay; details: Leukemia cell
786-0 = assay: Growth inhibition of human 786-0 cells assessed as cell growth at 10^-7 M incubated for 48 hrs by sulforhodamine B assay; details: 786-0, 48 h, read-out: Activity; outline: as §1
SK-MEL-2 = assay: Growth inhibition of human SK-MEL-2 cells assessed as cell growth at 10^-5 M incubated for 48 hrs by sulforhodamine B assay; details: SK-MEL-2, 48 h, read-out: Activity
[9] = Growth inhibition of human RPMI8226 cells assessed as cell growth at 10^-5 M incubated for 48 hrs by sulforhodamine B assay; details: RPMI-8226, 48 h, read-out: Activity
[10] = Growth inhibition of human COLO205 cells assessed as cell growth at 10 uM incubated for 48 hrs by sulforhodamine B assay; details: COLO 205, 48 h, read-out: Activity
Outline: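 Primary screen at one dose (10 µM) across 60 human cancer cell lines. Readout was growth percent relative to untreated control and time-zero.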

[11] = Growth inhibition of human OVCAR3 cells assessed as cell growth at 10^-4 M incubated for 48 hrs by sulforhodamine B assay; details: OVCAR-3, 48 h, read-out: Activity
[12] = Growth inhibition of human SNB75 cells incubated for 48 hrs by sulforhodamine B assay; details: SNB-75, 48 h; outline: as §3
[13] = Growth inhibition of human HCT15 cells assessed as cell growth at 10^-6 M incubated for 48 hrs by sulforhodamine B assay; details: HCT-15, 48 h, read-out: Activity; outline: as §2
MDA-MB-435 = assay: Growth inhibition of human MDA-MB-435 cells assessed as cell growth at 10^-6 M incubated for 48 hrs by sulforhodamine B assay; details: MDA-MB-435, 48 h, read-out: Activity
K562 = assay: Growth inhibition of human K562 cells assessed as cell growth at 10^-5 M incubated for 48 hrs by sulforhodamine B assay; details: K562, 48 h, read-out: Activity
[14] = Growth inhibition of human SNB75 cells assessed as cell growth at 10^-5 M incubated for 48 hrs by sulforhodamine B assay; details: SNB-75, 48 h, read-out: Activity
[15] = read-out: LC50 (the source's name)

SMILES: Clc1ccc(-c2nc(Nc3ccc(-c4nc5ccccc5[nH]4)cc3)nc(N3CCOCC3)n2)cc1
- growth at 0.1 µM [1]: 99%
- GI50 ([2]; read-out: GI50): 1730 nM
- TGI ([2]; read-out: TGI): 3680 nM
- GI50 ([2]; read-out: pGI50 (converted)): 1740 nM
- TGI ([2]; read-out: pTGI (converted)): 3720 nM
- growth at 0.1 µM (HT-29): 99%
- growth at 10 µM (T47D): -62%
- growth at 1 µM (NCI-H460): -45%
- growth at 10 µM (Malme-3M): -78%
- growth at 0.1 µM (MDA-MB-231): 92%
- growth at 100 µM (NCI-H322M [3]): -22%
- growth at 100 µM [4]: -63%
- growth at 0.1 µM [5]: 95%
- growth at 1 µM (NCI-H522): 77%
- growth at 0.01 µM [6]: 95%
- GI50 (NCI-H322M [7]; read-out: GI50): 303 nM
- TGI (NCI-H322M [7]; read-out: TGI): 1070 nM
- GI50 (NCI-H322M [7]; read-out: pGI50 (converted)): 302 nM
- TGI (NCI-H322M [7]; read-out: pTGI (converted)): 1070 nM
- growth at 1 µM (SK-MEL-28): 84%
- GI50 (KM12; read-out: GI50): 370 nM
- CC50 (KM12; [15]): 4750 nM
- TGI (KM12; read-out: TGI): 1410 nM
- GI50 (KM12; read-out: pGI50 (converted)): 372 nM
- CC50 (KM12; read-out: pLC50 (the source's name) (converted)): 4790 nM
- TGI (KM12; read-out: pTGI (converted)): 1410 nM
- GI50 [8]: 190 nM
- TGI [8]: 580 nM
- CC50 [8, 15]: > 100000 nM
- growth at 0.1 µM (786-0): 92%
- growth at 10 µM (SK-MEL-2): -87%
- growth at 10 µM [9]: -51%
- growth at 10 µM [10]: -68.4%
- growth at 100 µM [11]: -71%
- GI50 ([12]; read-out: GI50): 1750 nM
- TGI ([12]; read-out: TGI): 3250 nM
- GI50 ([12]; read-out: pGI50 (converted)): 1740 nM
- TGI ([12]; read-out: pTGI (converted)): 3240 nM
- growth at 1 µM [13]: -57%
- growth at 1 µM (MDA-MB-435): 36%
- growth at 10 µM (K562): -70%
- growth at 10 µM [14]: -91%
